RGS4 block = inhibitors of human RGS4 | HEK293 M3R/RGS4 inducible, Fluo-4 calcium flux; stronger effect = higher value; triggered by carbachol at its EC20 | 0.45% of 310,000 active | P49798 | B-score at 10 µM;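 active means B-score, a plate-corrected calcium signal, over three deviations above library mean, with baseline fluorescence within five deviations of library mean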;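 further: RGS4 expression induced by doxycycline in cells with stable M3 receptor; B-score is computed from the integrated fluorescence ratio over baseline after carbachol; higher B-score means a larger calcium signal and so more RGS4 inhibition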
Target sequence (P49798 whole entry, looked up): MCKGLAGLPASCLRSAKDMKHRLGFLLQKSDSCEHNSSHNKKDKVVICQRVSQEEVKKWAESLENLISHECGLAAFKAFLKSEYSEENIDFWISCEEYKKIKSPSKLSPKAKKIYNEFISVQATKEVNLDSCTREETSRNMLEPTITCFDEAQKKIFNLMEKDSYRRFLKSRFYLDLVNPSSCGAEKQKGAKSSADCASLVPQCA
RGS4 act = potentiators or activators of RGS4. 0.92% of 310,000 active. HEK293 M3R/inducible RGS4, carbachol calcium flux Fluo4; stronger effect = lower value. B-score at 10 µM;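 active means B-score of the integrated calcium signal more than 4 SD below the library mean, with starting fluorescence not abnormally high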;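 further: negative B-score means reduced calcium response which marks RGS4 activation or potentiation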
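Material: Inducible-RGS4 HEK293 cells carrying M3 receptor; also added: carbachol at ECmax as muscarinic agonist stimulus; incubation: compound preincubation 20 min at room temperature before agonist; signal: Fluo4-AM (2 µM) calcium-flux fluorescence, kinetic read; measure: integrated calcium ratio converted to B score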
MrgX1 allo act = human MrgX1 positive allosteric modulation, primary screen. Q96LB2. MrgX1-HEK293, Fluo-4 calcium flux, FDSS; stronger effect = higher value. B-score at 10 µM. 0.63% of 310,000 active;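 active means plate-corrected calcium response at least 3 library SD above typical, normal starting fluorescence, not activating the receptor alone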;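 further: compound read alongside a low EC10 to EC30 dose of BAM8-22 agonist; peak minus trough fluorescence over baseline measured at the second addition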
PHOSPHO1 block = PHOSPHO1 (human) inhibition. recombinant PHOSPHO1, absorbance phosphatase assay. inhibition, % at 13.3 µM. 1.1% of 290,000 active. AID 1565; in the data active means inhibition above about 60%
Target sequence (Q8TCT1 whole entry, looked up): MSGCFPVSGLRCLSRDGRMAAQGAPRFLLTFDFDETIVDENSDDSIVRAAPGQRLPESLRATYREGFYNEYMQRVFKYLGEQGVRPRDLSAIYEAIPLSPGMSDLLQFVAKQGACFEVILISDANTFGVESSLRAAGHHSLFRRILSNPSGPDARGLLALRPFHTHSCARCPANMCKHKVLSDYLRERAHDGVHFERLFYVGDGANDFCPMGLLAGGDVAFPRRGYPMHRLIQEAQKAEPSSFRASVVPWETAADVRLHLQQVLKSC
MrgX1 ag = human MrgX1 receptor agonism, primary screen | MrgX1-HEK293 cells, Fluo-4 calcium fluorescence, agonist mode; stronger effect = higher value | B-score at 10 µM | 0.44% of 310,000 active | AID 588627;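 active means calcium response B-score plate-corrected fluorescence ratio at least 3 library SD, with starting fluorescence B-score inside 5 SD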
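Material: MrgX1-expressing HEK293 cells; input: 15,000 cells per well; doses: test compound given as first of three sequential additions; schedule: overnight plating before 1 h dye loading; technique: Fluo-4 NW calcium-flux fluorescence, kinetic read; evaluation: baseline-normalised fluorescence change ratio, B-scored; control set: plate-wise positive and negative controls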
MrgX1 antagonist = blocks BAM8-22 activation of human MrgX1 receptor; 1.3% of 310,000 active; MRGX1-HEK293 calcium flux, Fluo-4, BAM8-22 antagonism; stronger effect = lower value; B-score at 10 µM; AID 588676; Q96LB2;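 active means calcium-response B-score plate-corrected more than 3 library SD below zero, starting fluorescence within 5 deviations, no agonist response on first addition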;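 further: peak minus trough fluorescence over baseline after final BAM8-22 challenge near maximal dose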
MrgX1 PAM conf = human MrgX1 positive allosteric modulation, re-confirmation. shares compounds with MrgX1 allo act. MrgX1-HEK293, Fluo-4 calcium fluorescence, FDSS. activation (ratio percentage), % at 10 µM. 13% of 1,200 active;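 active means ratio at least 3 SD above the weak peptide control, stable starting fluorescence, no direct agonism earlier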;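 further: compound followed by low BAM8-22 agonist challenge near EC20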
MrgX1 ant reconf = reconfirmed antagonist of human MrgX1 receptor signaling | shares compounds with MrgX1 antagonist | MrgX1-HEK293, BAM8-22 calcium flux, Fluo-4; stronger effect = lower value | remaining BAM8-22 calcium response % of control (stronger effect = lower value), % at 10 µM | 19% of 2,300 active | AID 602420;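 active means remaining agonist calcium response no higher than 100% minus 3 SD of agonist-only control wells, with starting fluorescence near control levels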;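 further: agonist BAM8-22 given at a near maximal EC90 to ECmax level; peak minus minimum fluorescence divided by baseline after agonist addition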
HEK293 Ca flux = activity in parental HEK293 cells lacking MrgX1 | shares compounds with MrgX1 antagonist | Fluo-4 calcium fluorescence, FDSS | fluorescence ratio F(max-min)/F0 at 10 µM | 2% of 4,000 active | AID 624111;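 active means duplicate-averaged calcium fluorescence ratio at least three times the standard deviation of buffer wells, a nonspecific response in parental cells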
HEK293 Ca counter = counter-screen for MrgX1 allosteric activators: effect in parental HEK293 cells; fluorescence ratio F(max-min)/F0 at 10 µM; AID 624114; 0.4% of 4,000 active; parental HEK293 calcium flux, Fluo-4 fluorescence ratio; stronger effect = higher value; shares compounds with MrgX1 antagonist;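 active means calcium fluorescence ratio, averaged over duplicates, at least 3 SD of the buffer-well ratio, meaning a nonspecific response in receptor-free cells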;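 further: untransfected parental HEK293 lacking MrgX1 used as counterscreen for MrgX1 allosteric activators; fluorescence change taken during the second addition on a kinetic imager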
HEK293 Ca cntr2 = activity in parental HEK293 cells lacking MrgX1 receptor | shares compounds with MrgX1 antagonist | Fluo-4 calcium fluorescence (FDSS); stronger effect = higher value | fluorescence ratio F(max-min)/F0 at 10 µM | 8.7% of 4,000 active | AID 624115;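 active means calcium fluorescence ratio at least three times the spread of buffer wells, meaning a non-specific response in parental cells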
* = called active by the depositor; i = inactive; x = not tested or not shown. An excerpt weighted towards active compounds, which were near 4.5% of everything screened.

SMILES	RGS4 block	RGS4 act	MrgX1 allo act	PHOSPHO1 block	MrgX1 ag	MrgX1 antagonist	MrgX1 PAM conf	HEK293 Ca flux	HEK293 Ca counter	HEK293 Ca cntr2	others
O=C(O)C1CC=CCC1C(=O)Nc1ccc(N2CCN(Cc3ccccc3)CC2)cc1 (stereo not drawn)	i	i	7.4*	-17	i	i	i	i	i	i
CCCn1c(=O)c(C(=O)Nc2cccc(C)c2)c(O)c2ccccc21	i	i	7.2*	19	i	i	i	i	i	i
CC(=O)c1cc2c(cc1NC(=O)CN1CCCCC1C)OCO2 (stereo not drawn)	i	i	11*	-7	i	i	i	i	i	i
O=C(COc1ccc(/C=N/NC(=O)C(=O)N2CCCCCC2)cc1)Nc1ccccc1Cl	i	i	i	-9	i	i	x	x	x	x
CCC1(Cc2ccccc2)NC(=O)c2ccccc2O1 (stereo not drawn)	i	i	12*	16	i	i	i	i	i	i
Cc1ccccc1-n1c(SCC(=O)N(C)C2CCS(=O)(=O)C2)nc2ccccc2c1=O (stereo not drawn)	i	i	14*	37	i	i	i	i	i	i
Cc1ccc(Nc2nc3ccccc3s2)c(C)c1	i	i	7*	21	i	i	i	i	i	i
CC(C)OC(=O)c1c(N)n(CCCN2CCOCC2)c2nc3ccccc3nc12	i	i	i	9	i	i	x	x	x	x
COC(=O)C1=C(C)OC(N)=C(C#N)C1c1cc2cc(C)ccc2nc1Cl (stereo not drawn)	i	i	i	12	i	i	x	x	x	x
COc1ccc(CC(=O)NC(C)(C)C)cc1S(=O)(=O)N1CCOCC1	i	i	i	-12	i	i	x	x	x	x
N#CNc1nc(O)cc(=O)[nH]1	i	i	i	25	i	i	x	x	x	x
COC(=O)C(CC(=O)c1ccc(Cl)cc1)c1ccc(C(C)C)cc1 (stereo not drawn)	i	i	7.1*	6	i	i	i	i	i	i
C=C1CCN(C(C(=O)OC)C(C)C)S(=O)(=O)c2ccccc21 (stereo not drawn)	i	i	i	18	i	i	x	x	x	x
O=C1c2cccc(OCC(=O)N3CCCc4ccccc43)c2CCN1Cc1cccnc1	i	i	18*	-2	i	i	i	i	i	i
O=C(Nc1ccc(F)cc1)C1C2CCC3C(CCC21)C3(Cl)Cl (stereo not drawn)	i	i	9.4*	46	i	i	i	i	i	i
CC(C)Sc1nnc(NC(=O)c2ccc3c(c2)OCO3)s1	i	i	i	27	i	i	x	x	x	x
COC(=O)c1cc(C#N)c(SCc2ccccc2)nc1C	i	i	6.9*	6	i	i	i	i	i	i
CCOC(=O)N1CCC(N2C(=O)c3ccc(C(=O)Nc4cccc(OC)c4)cc3C2=O)CC1	i	i	8*	53	i	i	i	i	i	i
Cc1ccc(-n2c(COc3ccccc3)n[nH]c2=S)cc1	i	i	8*	44	i	i	i	i	i	i
CC(C)c1ccc(C(=O)NNC(=O)C2C3CCC(C3)C2C(=O)O)cc1 (stereo not drawn)	i	i	i	26	i	i	x	x	x	x
O=C(CN(c1ccccc1)S(=O)(=O)c1ccccc1)Nc1ccc(F)cc1	i	i	i	18	i	i	x	x	x	x
Cc1ccc2nc(NCCCO)nc(-c3ccccc3)c2c1	i	i	11*	5	i	i	i	i	i	i
CCCn1c(SCC(=O)Nc2cccc(C)n2)nnc1C(C)C	i	i	8.2*	5	i	i	i	i	i	i
COc1ccccc1OC(=O)c1cc2ccccc2oc1=O	i	i	i	x	i	i	x	x	x	x
CCN(CC)S(=O)(=O)c1cccc(NC2=NCC(C)S2)c1 (stereo not drawn)	i	i	9.1*	16	i	i	i	i	i	i
SMILES	RGS4 block	RGS4 act	MrgX1 allo act	PHOSPHO1 block	MrgX1 ag	MrgX1 antagonist	MrgX1 PAM conf	HEK293 Ca flux	HEK293 Ca counter	HEK293 Ca cntr2	others
CNC(=O)COC(=O)c1cc2c(s1)CCCC2	i	i	12*	12	i	i	i	i	i	i
CNc1nc(Nc2ccc(C(C)=O)cc2)nc(OC(C(F)(F)F)C(F)(F)F)n1	i	i	8.6*	11	i	i	i	i	i	i
COc1ccc(S(=O)(=O)N(C)C)cc1NC(=O)Cc1c[nH]c2ccccc12	i	i	i	-30	i	i	x	x	x	x
O=C(Nc1ccc(C(=O)O)cc1)/C(=C\C=C\c1ccccc1)NC(=O)c1cccc(Br)c1	i	i	i	8	i	i	x	x	x	x
C=CCn1cc(C(=O)OCC)c(=O)c2cc(F)c(F)cc21	i	i	i	27	i	i	x	x	x	x
Cc1ccc(C)n1-n1cnc2sc(-c3ccccc3)cc2c1=O	i	i	7.8*	-7	i	i	i	i	i	i
COc1cccc(C(=O)N2CCC(C(=O)NCc3ccco3)CC2)c1	i	i	i	8	i	i	x	x	x	x
Cc1ccc(NC(=O)COC(=O)C2C3CC4OC(=O)C2C4C3)cc1 (stereo not drawn)	i	i	26*	32	i	i	i	i	i	i
NC(=S)C1COc2ccccc2O1 (stereo not drawn)	i	i	i	11	i	i	x	x	x	x

Source: PubChem BioAssay (several laboratories)
